The results in this text go back to ChEMBL document CHEMBL1158959, “Antitumor agents, 119. Kansuiphorins A and B, two novel antileukemic diterpene esters from Euphorbia kansui” (J Nat Prod, 1991).

Assay [1] has as its system HL-60(TB). In words: Cytotoxicity against human HL-60(TB) cells. It is filed as functional, cell-based.
In assay [2] the test system is U-251. In words: Cytotoxicity against human U251 cells. It is filed as functional, cell-based.
The subject of assay [3] is SNB-19. Put plainly: Cytotoxicity against human SNB19 cells. The class given is functional, cell-based.
For assay [4], the system named is SNB-75. In words: Cytotoxicity against human SNB75 cells. The class given is functional, cell-based.
Assay [5] can be described thus: Cytotoxicity against human NCI-H322 cells. The class given is functional, cell-based.
The subject of assay [6] is MOLT-4. Put plainly: Cytotoxicity against human MOLT4 cells. The class given is functional, cell-based.
Assay [7] concerns NCI-H82. Put plainly: Cytotoxicity against human H82 cells. The class given is functional, cell-based.
Assay [8] has as its system OVCAR-8. In words: Cytotoxicity against human OVCAR8 cells. The class given is functional, cell-based.
Assay [9] has as its system EKVX. Put plainly: Cytotoxicity against human EKVX cells. The class given is functional, cell-based.
In assay [10] the test system is NCI-H524. Put plainly: Cytotoxicity against human NCI-H524 cells. It is filed as functional, cell-based.
In assay [11] the test system is Malme-3M. In words: Cytotoxicity against human MALME-3M cells. It is filed as functional, cell-based.
For assay [12], the system named is OVCAR-5. In words: Cytotoxicity against human OVCAR5 cells. The class given is functional, cell-based.
Assay [13] has as its system NCI-H522. In words: Cytotoxicity against human NCI-H522 cells. It is filed as functional, cell-based.
Assay [14] has as its system NCI-H69. In words: Cytotoxicity against human H69 cells. It is filed as functional, cell-based.
For assay [15], the system named is P388. In words: In vivo antileukemic activity in mouse P388 cells at 0.1 mg/kg relative to control. The class given is functional. A digest of the protocol: (§1)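 In vivo P-388 lymphocytic leukemia model run by standard National Cancer Institute procedures; activity is reported as T/C (%), treated relative to control.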
In assay [16] the test system is SK-MEL-2. In words: Cytotoxicity against human SK-MEL-2 cells. The class given is functional, cell-based.
In assay [17] the test system is SW-620. In words: Cytotoxicity against human SW620 cells. It is filed as functional, cell-based.
For assay [18], the system named is MCF7. In words: Cytotoxicity against human MCF7 cells. It is filed as functional, cell-based.
For assay [19], the system named is SNB44. In words: Cytotoxicity against human SNB44 cells. The class given is functional, cell-based.
For assay [20], the system named is SN12K1. Put plainly: Cytotoxicity against human SN12K1 cells. It is filed as functional, cell-based.
Assay [21] relates to P388. Put plainly: Cytotoxicity against adriamycin-resistant mouse P388 cells. The class given is functional, cell-based.
In assay [22] the test system is NCI-H146. Put plainly: Cytotoxicity against human NCI-H146 cells. It is filed as functional, cell-based.
Assay [23] relates to K562. In words: Cytotoxicity against human K562 cells. The class given is functional, cell-based.
Assay [24] deals with HOP-62. In words: Cytotoxicity against human HOP62 cells. The class given is functional, cell-based.
The subject of assay [25] is HCC 2998. In words: Cytotoxicity against human HCC2998 cells. It is filed as functional, cell-based.
Assay [26] has as its system DLD-1. In words: Cytotoxicity against human DLD1 cells. It is filed as functional, cell-based.
For assay [27], the system named is NCI/ADR-RES. Put plainly: Cytotoxicity against human MCF7/ADR cells. The class given is functional, cell-based.
Assay [28] has as its system H125. Put plainly: Cytotoxicity against human H125 cells. The class given is functional, cell-based.
For assay [29], the system named is RPMI-7951. Put plainly: Cytotoxicity against human RPMI7951 cells. The class given is functional, cell-based.
The test system of assay [30] is SK-MEL-5. In words: Cytotoxicity against human SK-MEL-5 cells. The class given is functional, cell-based.
The subject of assay [31] is UO-31. Put plainly: Cytotoxicity against human UO31 cells. It is filed as functional, cell-based.
Assay [32] relates to NCI-H23. Put plainly: Cytotoxicity against human H23 cells. The class given is functional, cell-based.
The subject of assay [33] is A704. In words: Cytotoxicity against human A704 cells. The class given is functional, cell-based.
Assay [34] deals with A498. Put plainly: Cytotoxicity against human A498 cells. It is filed as functional, cell-based.
The test system of assay [35] is P388. Put plainly: In vivo antileukemic activity in mouse P388 cells at 0.5 mg/kg relative to control. It is filed as functional. Summed up:
as §1

≈ marks a conversion by molar mass, not a printed value. Calls of active or inactive are those of the source. The rule behind the calls is not given here. Bounds are passed on as bounds.

In the case of `CCCCCCCCCCCCCCCC(=O)OCC1=C[C@@H]2C(=O)[C@]3(C=C(C)[C@H](OC(=O)C(C)C(C)C)[C@@]3(O)[C@@H]1O)[C@H](C)C[C@]1(OC(=O)CCCCCCCCCCC)[C@H]2C1(C)C` (stereo not given in full) [KANSUIPHORIN A], the IC50 (commonly the point on the concentration scale where inhibition reaches its midpoint) was found to be 0.03 µg/mL (≈ 0.034 µM) in assay [1]; 0.33 µg/mL (≈ 0.374 µM) in [5]; 0.13 µg/mL (≈ 0.147 µM) in [6]; 0.32 µg/mL (≈ 0.362 µM) in [11]; 0.08 µg/mL (≈ 0.0906 µM) in assay [17]; 0.07 µg/mL (≈ 0.0792 µM) in assay [20]. Moreover, the IC50 in assay [23] was determined as 0.03 µg/mL (≈ 0.034 µM); in [24], 0.06 µg/mL (≈ 0.0679 µM); in assay [29], 0.05 µg/mL (≈ 0.0566 µM); in [30], 0.14 µg/mL (≈ 0.158 µM); in [33], 0.03 µg/mL (≈ 0.034 µM); in [34], 0.02 µg/mL (≈ 0.0226 µM). In addition, the result in assay [2], in [3], in assay [4], in [7], in [8] and in [9] was inactive. In addition, the result in assay [10], in assay [12], in assay [13], in assay [14], in [16] and in assay [18] was inactive. The outcome in [19], in [21], in assay [22], in assay [25], in [26] and in assay [27] was inactive. The outcome in assay [28], in assay [31] and in [32] was inactive. Besides, in assay [15], the T/C entry is on record as “>=176%”.

As to `CCCCCCCCCCCCCCCC(=O)OC[C@@]12O[C@@H]1[C@@H]1C(=O)[C@]3(C=C(C)[C@H](OC(=O)C(C)C(C)C)[C@@]3(O)[C@@H]2O)[C@H](C)C[C@]2(OC(=O)CCCCCCCCCCC)[C@H]1C2(C)C` (stereo not given in full) [KANSUIPHORIN B], the T/C result in assay [35] is given as “>=177%”.
